Assay outcomes (PubChem)
hERG protect: compounds protecting human hERG from proarrhythmic drug block; Q12809; CHO-hERG, FluxOR thallium flux, dofetilide IC70 present; activation (rescue from dofetilide block), less the hit threshold, % at 10 µM; 0.51% of 310,000 active; AID 1511;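 active = activation above the mean of controls blocked by dofetilide plus 5 SD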;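 note: thallium influx through hERG after potassium depolarization seen as dye fluorescence rise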
KCNQ1 inh: blocks the human KCNQ1 potassium channel. P51787. CHO-K1 KCNQ1, FluxOR thallium flux fluorescence; active compounds read high. B-score at 10 µM. 1.3% of 310,000 active. AID 2642;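 active = compounds whose thallium flux B-score, printed positive for inhibition, exceeds three library SD while starting fluorescence stays within three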;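 note: channel opened by potassium depolarization with thallium stimulus after 20 min compound exposure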
KCNK9 inh: human KCNK9 channel inhibition | Q9NPC2 | HEK293 KCNK9, FluxOR thallium flux fluorescence; active compounds read low | B-score at 10 µM | 1.2% of 310,000 active | AID 488922;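 active = ratio B-score over 3 SD below the library mean, with starting fluorescence within 5 SD of its mean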;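 note: negative B-score means less thallium flux so channel inhibition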
Target sequence (Q9NPC2 whole entry, looked up): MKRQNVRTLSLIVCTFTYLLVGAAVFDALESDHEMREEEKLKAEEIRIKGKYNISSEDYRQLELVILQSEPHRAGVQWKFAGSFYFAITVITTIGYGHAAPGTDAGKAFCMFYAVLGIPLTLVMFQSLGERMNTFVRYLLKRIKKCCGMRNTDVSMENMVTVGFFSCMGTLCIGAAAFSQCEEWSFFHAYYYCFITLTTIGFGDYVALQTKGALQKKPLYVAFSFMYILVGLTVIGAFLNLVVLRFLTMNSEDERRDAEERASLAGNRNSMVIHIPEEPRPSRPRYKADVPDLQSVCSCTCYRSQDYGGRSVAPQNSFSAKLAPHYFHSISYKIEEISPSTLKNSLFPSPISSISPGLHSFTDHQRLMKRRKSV
KCNK3 block: human KCNK3 channel inhibition, primary screen; O14649; CHO-KCNK3 thallium flux, FluxOR fluorescence; active compounds read low; B-score at 10 µM; 0.84% of 340,000 active;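 active = B-score under library mean minus 4 SD, starting fluorescence ratio at most library mean plus 5 SD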;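 note: more negative B-score means stronger inhibition of thallium flux through KCNK3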
KCNQ1 act: potentiators or activators of human KCNQ1 potassium channel. CHO-K1 KCNQ1, thallium flux FluxOR fluorescence; active compounds read high. P51787. AID 2648. 0.35% of 310,000 active. B-score at 10 µM;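 active = fluorescence ratio B-score, a plate-corrected score, at least three library SD, with initial intensity B-score within 5 SD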
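Material: CHO-K1 cells stably expressing KCNQ1. Medium: assay buffer for compound exposure, DMSO matched across wells. Reagent: K+/Tl+ depolarizing stimulus. Compound dosing: single-concentration screen. Times: 37 °C overnight plating, 90-min dark dye load, 20-min compound pretreatment. Technique: FluxOR Tl+ flux fluorescence.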
KCNK9 inh conf: human KCNK9 inhibitor confirmation; shares compounds with KCNK9 inh; HEK293 KCNK9 cells, FluxOR thallium flux fluorescence; inhibition, % at 10 µM; 43% of 4,900 active;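 active = thallium signal inhibited by more than 5 SD of the compound-free buffer control wells, on both duplicate plates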;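 note: 0% = assay buffer control wells without compound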
Kir21 sel: tests whether KCNK9 modulators also affect mouse Kir2.1; shares compounds with KCNK9 inh; Kir2.1 cells, FluxOR thallium flux fluorescence; inhibition, % at 10 µM; 4% of 4,900 active;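 active = thallium signal drop more than 5 SD beyond the mean of the no-compound control wells, seen in both duplicate plates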;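 note: signal is fluorescence rise after thallium addition divided by baseline fluorescence; plate controls were assay buffer only for no effect and full block by chlorpromazine control for full effect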
KCNK9 uninduced: second check of KCNK9 modulator effects in non-induced HEK293 cells | shares compounds with KCNK9 inh | FluxOR thallium flux | inhibition, % at 10 µM | 40% of 4,900 active | AID 492997;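 active = thallium signal drop beyond 5 SD of the untreated control mean, on both duplicate plates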;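 note: plate controls were buffer only IC0 wells for no effect and SID17386958 at its maximal inhibitory level for full effect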
KCNK3 confirm: confirmation of human KCNK3 two-pore domain potassium channel inhibitors; 99% of 2,400 active; AID 651638; CHO-KCNK3 thallium flux, FluxOR fluorescence; 0% buffer, 100% carvedilol maximal block; shares compounds with KCNK3 block; ratio percent of control, % at 10 µM;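 active = ratio percent of control, averaged over triplicates, above buffer control mean plus 5 SD, cut at about 64% in these data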;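 note: ratio is the fluorescence rise from min to max over baseline after thallium stimulus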
KCNK3 noninduced: activity in cells without induced KCNK3 expression; shares compounds with KCNK3 block; non-induced KCNK3 parental cells, FluxOR thallium flux; active compounds read low; thallium flux ratio (lower = more inhibition) at 10 µM; 40% of 2,400 active; AID 651747;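 active = thallium flux ratio, averaged over three wells, more than 5 SD below the buffer control mean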;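 note: host cells are CHO cells without KCNK3 induction; ratio is peak minus trough fluorescence over baseline then normalized to buffer controls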
Numbers without * were called inactive; i = inactive; x = not tested or not shown. Only some compounds are listed: those with a hit (about 3.1% of all), similar ones and a draw of the others.

SMILES	hERG protect	KCNQ1 inh	KCNK9 inh	KCNK3 block	KCNQ1 act	KCNK9 inh conf	Kir21 sel	KCNK9 uninduced	KCNK3 confirm	KCNK3 noninduced
O=C(c1ccco1)N1CCN(c2nc(C3CC3)nc3sc4c(c23)CCCC4)CC1	-17.5	i	-18.8*	-8.7*	i	66.0%*	i	27.5%*	116.7*	0.134*
CC1CCc2sc(C(=O)N/N=C/c3ccc(O)cc3)cc2C1 (stereo unspecified)	-5.2	i	i	-10.3*	i	x	x	x	57.3*	i
CCN1CCN(C(=O)C(=O)c2cn(CC(=O)N3CCCC3)c3ccccc23)CC1	-7.4	i	i	i	i	x	x	x	x	x
COc1ccc(-c2nc3ccccn3c2NCc2ccc3c(c2)OCO3)cc1	-23.4	i	-9.56*	-9.71*	i	47.5%*	i	i	109.7*	i
COc1ccc(/C=N\NC(=O)c2sccc2C)cc1Cn1nc(C)cc1C	-14.9	i	-8.25*	-8.84*	i	i	i	i	88.0*	i
CC(C)(C)OC(=O)NCCCCCc1nnc(SCc2ccccc2F)o1	-7.3	i	i	i	i	i	i	i	x	x
COc1ccccc1/C=C(/CC(=O)NCc1ccc2c(c1)OCO2)c1nc2ccccc2s1	-6.4	i	-11.7*	-9.31*	i	56.5%*	i	29.0%*	125.0*	0.141*
CN1CCN(C(=O)c2cc(COc3c(F)cccc3F)on2)CC1c1ccccc1 (stereo unspecified)	-7.6	i	i	i	i	i	i	i	x	x
CCOC(=O)C1(CCOC)CCN(C/C=C/c2ccccc2OC)CC1	-11.1	i	i	i	i	x	x	x	x	x
CCOC(=O)c1sc(-c2ccccc2)cc1NC(=O)CSc1nnnn1C	-5.8	i	-10.7*	-11.9*	i	52.5%*	i	34.5%*	86.7*	i
COc1ccccc1OCC(=O)Nc1cccc(-c2nc3ccccc3o2)c1	-3.5	i	-11.6*	i	i	45.0%*	i	i	113.7*	i
Nc1c(NC=O)c(=O)n(Cc2ccccc2)c(=O)n1Cc1ccccc1	-11.2	i	i	i	i	x	x	x	x	x
CCCCn1c(N)c(N(CC(C)C)C(=O)c2cccc(OCc3ccccc3)c2)c(=O)[nH]c1=O	-11.2	i	i	i	i	x	x	x	x	x
C=CCN1C(=O)CSc2ccc(C(=O)NCc3ccco3)cc21	-18.8	i	i	i	i	x	x	x	x	x
COc1ccccc1NC(=S)NC(=O)CCCOc1ccc(Cl)cc1Cl	-1.5	i	-23.2*	-10.1*	i	58.0%*	i	30.5%*	116.7*	i
COCCNC(C(=O)Nc1cc(Cl)cc(Cl)c1)c1ccccc1 (stereo unspecified)	-10.0	i	-11.7*	-9.18*	i	44.0%*	i	39.5%*	103.0*	i
O=C(c1ccc2c(c1)OCO2)C1CCCN(Cc2c(F)ccc(F)c2F)C1 (stereo unspecified)	-6.2	i	i	i	i	i	i	i	x	x
Cc1nc(NCc2ccccn2)c2c3c(sc2n1)CCCC3	-6.8	i	i	i	i	i	i	i	x	x
COc1ccc(CN(C)C(=O)c2oc3ccccc3c2CSC)cc1F	-9.0	i	-12.1*	-11.4*	i	67.0%*	i	30.0%*	104.0*	i
O=c1cc(N2CCCCC2)c(-c2ccccc2)nn1Cc1c(Cl)cccc1Cl	-10.2	9*	-10.4*	-8.78*	i	52.0%*	i	25.0%*	98.3*	0.152*
O=C(/C=C/c1ccccc1)CC(=O)c1ccccc1	x	x	x	i	x	x	x	x	x	x
Cc1nn(CC2CC2)c(=O)n1-c1ccc(Oc2ccccc2)cc1	-3.2	i	i	i	i	i	i	i	x	x
Cc1onc(-c2ccccc2Cl)c1C(=O)N(Cc1nc(-c2ccccc2)no1)C1CCCCC1	-10.4	i	-9.66*	i	i	29.5%*	i	31.5%*	90.3*	0.148*
O=C(COc1ccc2ccccc2c1)NNC(=O)Nc1ccccc1F	-6.9	i	i	i	i	x	x	x	x	x
Cc1cccc(N2CCN(C(=O)CCCn3c(=O)c4cccn4c4cccnc43)CC2)c1C	-10.1	i	i	i	i	x	x	x	x	x
SMILES	hERG protect	KCNQ1 inh	KCNK9 inh	KCNK3 block	KCNQ1 act	KCNK9 inh conf	Kir21 sel	KCNK9 uninduced	KCNK3 confirm	KCNK3 noninduced
CCN(C(=S)NCc1ccccc1)c1cccc2ccccc12	-10.6	i	-18.2*	-12.6*	i	63.5%*	i	45.5%*	100.7*	i
c1ccc(Nc2scc(-c3ccccc3)[n+]2Cc2ccco2)cc1	-13.6	i	i	i	i	x	x	x	x	x
COc1cc(NS(=O)(=O)c2ccc(N/C=C(\C#N)c3nc4cc(Cl)ccc4o3)cc2)nc(OC)n1	-7.7	i	i	i	i	i	i	i	x	x
CCCNC(=O)c1onc(CSc2ccc(F)cc2)c1C(=O)NCCC	-7.9	i	i	i	i	x	x	x	x	x
Cc1ccc(S(=O)(=O)N(C)C)cc1NC(=O)CSc1nnnn1-c1ccc(O)cc1	-14.6	i	-14*	-9.8*	i	41.5%*	i	25.5%*	106.3*	i
CCN(c1ccccc1)S(=O)(=O)c1ccc(OC)c(NC(=O)C2=NN(c3ccccc3)C(=O)CC2)c1	x	x	x	i	x	x	x	x	x	x
O=c1c2ccccc2nc(SCc2ccccc2)n1Cc1ccco1	-12.3	i	-11.8*	-10.9*	i	61.5%*	i	43.0%*	104.0*	i
C/C(=N\OC(=O)NC1CCCCC1)c1sc(-c2ccccc2)nc1C	-12.0	i	i	-10.8*	i	x	x	x	113.0*	0.14*
CCN(CC)c1nc(C#N)nc(N(CC)CC)n1	-7.9	i	i	i	i	i	i	i	x	x
CC(=O)c1ccc(S(=O)(=O)N2CCN(C(=O)CN3C(=O)NC4(CCCC4)C3=O)CC2)cc1	-7.7	i	i	i	i	x	x	x	x	x
